Data taken from ChEMBL document CHEMBL1949510, “Design and synthesis of 6,6-fused heterocyclic amides as raf kinase inhibitors” (Bioorg Med Chem Lett, 2012).
pEC50, pIC50: −log10 of the molar value.

Target: T1, Serine/threonine-protein kinase B-raf (Homo sapiens, UniProt P15056, V600E)
Experiment: Inhibition of Braf V600E mutant-mediated Erk phosphorylation in human SK-MEL-28 cells after 4 hrs by Western blot analysis
Type: cell-based
Settings: not given

T1 sequence (P15056 2-766 V600E limits assumed): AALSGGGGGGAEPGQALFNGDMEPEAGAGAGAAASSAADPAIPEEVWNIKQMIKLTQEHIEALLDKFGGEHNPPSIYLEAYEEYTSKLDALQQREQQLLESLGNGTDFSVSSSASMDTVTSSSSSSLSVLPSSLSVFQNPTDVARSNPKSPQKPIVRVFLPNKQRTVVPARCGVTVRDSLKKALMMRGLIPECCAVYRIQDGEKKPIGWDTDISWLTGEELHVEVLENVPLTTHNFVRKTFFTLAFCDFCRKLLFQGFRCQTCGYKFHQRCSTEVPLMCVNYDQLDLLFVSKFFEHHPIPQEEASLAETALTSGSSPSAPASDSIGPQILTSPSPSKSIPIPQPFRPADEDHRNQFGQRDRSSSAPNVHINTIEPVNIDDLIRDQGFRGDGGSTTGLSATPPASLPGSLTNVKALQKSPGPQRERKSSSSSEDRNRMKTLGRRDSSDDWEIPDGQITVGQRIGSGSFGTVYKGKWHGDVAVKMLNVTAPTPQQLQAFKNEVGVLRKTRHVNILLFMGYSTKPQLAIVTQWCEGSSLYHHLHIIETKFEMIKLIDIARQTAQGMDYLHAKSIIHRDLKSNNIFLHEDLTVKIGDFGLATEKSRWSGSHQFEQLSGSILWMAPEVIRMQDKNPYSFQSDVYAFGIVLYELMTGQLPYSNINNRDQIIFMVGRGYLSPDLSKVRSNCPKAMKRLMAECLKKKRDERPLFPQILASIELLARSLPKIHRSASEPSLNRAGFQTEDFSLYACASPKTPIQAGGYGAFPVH

pEC50 | SMILES
< 5.00 | CNC(=O)c1cc(Oc2ccc3nc(Nc4ccc(F)cc4)ncc3c2)ccn1
< 5.00 | CNC(=O)c1cc(Oc2ccc3nc(Nc4ccc(OC(F)(F)F)cc4)ncc3c2)ccn1
< 5.00 | CNC(=O)c1cc(Oc2ccc3nc(Nc4cccc(C(C)(C)C)c4)cnc3c2)ccn1
< 5.00 | CNC(=O)c1cc(Oc2ccc3nc(Nc4ccc(Br)cc4)ncc3c2)ccn1
< 5.00 | O=C(NCCN1CCCCC1)c1cc(Oc2ccc3nc(Nc4ccc(Br)cc4)ncc3c2)ccn1
< 5.00 | CNC(=O)c1cc(Oc2ccc3nc(Nc4cccc(C(C)C)c4)ncc3c2)ccn1
< 5.00 | CNC(=O)c1cc(Oc2ccc3nc(Nc4ccccc4Br)ncc3c2)ccn1
< 5.00 | CNC(=O)c1cc(Oc2ccc3nc(Nc4cccc(Cl)c4)ncc3c2)ccn1
< 5.00 | CNC(=O)c1cc(Oc2ccc3nc(Nc4ccc(OC)cc4)ncc3c2)ccn1
< 5.00 | CNC(=O)c1cc(Oc2ccc3nc(Nc4ccccc4Oc4ccccc4)ncc3c2)ccn1
< 5.00 | CNC(=O)c1cc(Oc2ccc3nc(Nc4cccc(C(C)(C)C)c4)ccc3c2)ccn1

Test system: not listed separately
Experiment: Oral bioavailability in mouse at 20 mg/kg administered as single dose
Type: ADME, organism-based
Settings: in vivo

bioavailability | SMILES
35% | CNC(=O)c1cc(Oc2ccc3nc(Nc4cccc(C(C)C)c4)ncc3c2)ccn1

Test system: not listed separately
Experiment: Half life in mouse at 20 mg/kg, po administered as single dose
Type: ADME, organism-based
Set-up: dose 20 mg/kg, route oral
Settings: in vivo

half-life | SMILES
7.8 h | CNC(=O)c1cc(Oc2ccc3nc(Nc4cccc(C(C)C)c4)ncc3c2)ccn1

Target: T1, Serine/threonine-protein kinase B-raf
Experiment: Inhibition of N-terminus His6-tagged Braf V600E mutant expressed in insect Sf9 cells assessed as Mek phosphorylation after 2 hrs by ELISA
Settings: not given
Method in brief: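 Biochemical assay with the purified BrafV600E kinase domain, not the full-length protein.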

pIC50 | SMILES
6.22 | CNC(=O)c1cc(Oc2ccc3nc(Nc4ccc(F)cc4)ncc3c2)ccn1
7.10 | CNC(=O)c1cc(Oc2ccc3nc(Nc4ccc(OC(F)(F)F)cc4)ncc3c2)ccn1
7.60 | CNC(=O)c1cc(Oc2ccc3nc(Nc4cccc(C(C)(C)C)c4)cnc3c2)ccn1
6.51 | CNC(=O)c1cc(Oc2ccc3nc(Nc4ccc(Br)cc4)ncc3c2)ccn1
5.89 | O=C(NCCN1CCCCC1)c1cc(Oc2ccc3nc(Nc4ccc(Br)cc4)ncc3c2)ccn1
6.82 | CNC(=O)c1cc(Oc2ccc3nc(Nc4cccc(C(C)C)c4)ncc3c2)ccn1
4.62 | CNC(=O)c1cc(Oc2ccc3nc(Nc4ccccc4Br)ncc3c2)ccn1
6.18 | CNC(=O)c1cc(Oc2ccc3nc(Nc4cccc(Cl)c4)ncc3c2)ccn1
6.41 | CNC(=O)c1cc(Oc2ccc3nc(Nc4ccc(OC)cc4)ncc3c2)ccn1
5.28 | CNC(=O)c1cc(Oc2ccc3nc(Nc4ccccc4Oc4ccccc4)ncc3c2)ccn1
7.59 | CNC(=O)c1cc(Oc2ccc3nc(Nc4cccc(C(C)(C)C)c4)ccc3c2)ccn1

Target: Vascular endothelial growth factor receptor 2 (Homo sapiens, UniProt P35968)
Experiment: Inhibition of KDR
Settings: not given
Method in brief: (§1)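 Selectivity profiling panel of 50 kinases spanning RTKs, STKs, TKs and AGC kinases.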

Chain of Vascular endothelial growth factor receptor 2 (P35968 whole entry): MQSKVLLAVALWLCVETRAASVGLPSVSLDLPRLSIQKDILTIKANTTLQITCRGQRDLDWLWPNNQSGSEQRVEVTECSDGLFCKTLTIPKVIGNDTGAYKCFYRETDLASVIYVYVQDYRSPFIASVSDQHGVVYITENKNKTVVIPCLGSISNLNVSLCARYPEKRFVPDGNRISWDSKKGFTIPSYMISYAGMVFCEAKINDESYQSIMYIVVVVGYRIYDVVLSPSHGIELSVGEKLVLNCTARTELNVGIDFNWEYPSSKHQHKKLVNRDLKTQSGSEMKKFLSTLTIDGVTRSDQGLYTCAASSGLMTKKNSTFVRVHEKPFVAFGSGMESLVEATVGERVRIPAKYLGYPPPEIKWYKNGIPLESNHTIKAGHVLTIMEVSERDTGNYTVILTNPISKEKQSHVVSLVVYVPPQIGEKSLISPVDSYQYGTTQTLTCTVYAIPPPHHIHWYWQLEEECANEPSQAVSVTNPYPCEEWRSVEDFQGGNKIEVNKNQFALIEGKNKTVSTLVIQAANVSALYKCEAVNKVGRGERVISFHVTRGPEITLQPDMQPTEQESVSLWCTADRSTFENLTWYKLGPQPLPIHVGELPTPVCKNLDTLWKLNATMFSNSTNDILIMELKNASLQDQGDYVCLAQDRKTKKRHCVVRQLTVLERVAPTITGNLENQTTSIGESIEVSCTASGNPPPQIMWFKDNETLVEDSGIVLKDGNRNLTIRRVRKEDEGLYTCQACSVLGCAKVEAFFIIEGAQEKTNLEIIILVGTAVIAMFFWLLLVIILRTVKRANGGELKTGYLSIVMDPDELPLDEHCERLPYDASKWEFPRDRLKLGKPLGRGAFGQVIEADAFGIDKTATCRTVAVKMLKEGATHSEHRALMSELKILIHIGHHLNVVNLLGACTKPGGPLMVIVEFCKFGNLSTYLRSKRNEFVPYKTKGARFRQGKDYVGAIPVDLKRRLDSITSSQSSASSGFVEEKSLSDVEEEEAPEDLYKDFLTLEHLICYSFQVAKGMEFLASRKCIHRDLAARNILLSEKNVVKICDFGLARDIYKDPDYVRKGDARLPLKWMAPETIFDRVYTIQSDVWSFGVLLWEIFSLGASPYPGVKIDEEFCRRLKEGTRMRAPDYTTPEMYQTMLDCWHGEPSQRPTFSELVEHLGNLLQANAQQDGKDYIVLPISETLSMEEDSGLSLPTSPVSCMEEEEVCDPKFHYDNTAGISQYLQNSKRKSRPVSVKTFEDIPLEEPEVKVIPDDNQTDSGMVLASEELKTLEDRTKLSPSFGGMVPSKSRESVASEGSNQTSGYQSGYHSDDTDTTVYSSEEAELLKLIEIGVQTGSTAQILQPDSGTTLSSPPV

pIC50 | SMILES
> 6.00 | CNC(=O)c1cc(Oc2ccc3nc(Nc4cccc(C(C)(C)C)c4)cnc3c2)ccn1
> 6.00 | CNC(=O)c1cc(Oc2ccc3nc(Nc4cccc(C(C)(C)C)c4)ccc3c2)ccn1

Test system: Mus musculus
Experiment: Volume of distribution in mouse at 20 mg/kg, po administered as single dose
Type: ADME, organism-based
Set-up: dose 20 mg/kg, route oral
Settings: in vivo

Vd | SMILES
4.717 L/kg | CNC(=O)c1cc(Oc2ccc3nc(Nc4cccc(C(C)C)c4)ncc3c2)ccn1

Target: Macrophage colony-stimulating factor 1 receptor (Homo sapiens, UniProt P07333)
Experiment: Inhibition of CSFR1
Settings: not given
Method in brief: as §1

Chain of Macrophage colony-stimulating factor 1 receptor (P07333 whole entry): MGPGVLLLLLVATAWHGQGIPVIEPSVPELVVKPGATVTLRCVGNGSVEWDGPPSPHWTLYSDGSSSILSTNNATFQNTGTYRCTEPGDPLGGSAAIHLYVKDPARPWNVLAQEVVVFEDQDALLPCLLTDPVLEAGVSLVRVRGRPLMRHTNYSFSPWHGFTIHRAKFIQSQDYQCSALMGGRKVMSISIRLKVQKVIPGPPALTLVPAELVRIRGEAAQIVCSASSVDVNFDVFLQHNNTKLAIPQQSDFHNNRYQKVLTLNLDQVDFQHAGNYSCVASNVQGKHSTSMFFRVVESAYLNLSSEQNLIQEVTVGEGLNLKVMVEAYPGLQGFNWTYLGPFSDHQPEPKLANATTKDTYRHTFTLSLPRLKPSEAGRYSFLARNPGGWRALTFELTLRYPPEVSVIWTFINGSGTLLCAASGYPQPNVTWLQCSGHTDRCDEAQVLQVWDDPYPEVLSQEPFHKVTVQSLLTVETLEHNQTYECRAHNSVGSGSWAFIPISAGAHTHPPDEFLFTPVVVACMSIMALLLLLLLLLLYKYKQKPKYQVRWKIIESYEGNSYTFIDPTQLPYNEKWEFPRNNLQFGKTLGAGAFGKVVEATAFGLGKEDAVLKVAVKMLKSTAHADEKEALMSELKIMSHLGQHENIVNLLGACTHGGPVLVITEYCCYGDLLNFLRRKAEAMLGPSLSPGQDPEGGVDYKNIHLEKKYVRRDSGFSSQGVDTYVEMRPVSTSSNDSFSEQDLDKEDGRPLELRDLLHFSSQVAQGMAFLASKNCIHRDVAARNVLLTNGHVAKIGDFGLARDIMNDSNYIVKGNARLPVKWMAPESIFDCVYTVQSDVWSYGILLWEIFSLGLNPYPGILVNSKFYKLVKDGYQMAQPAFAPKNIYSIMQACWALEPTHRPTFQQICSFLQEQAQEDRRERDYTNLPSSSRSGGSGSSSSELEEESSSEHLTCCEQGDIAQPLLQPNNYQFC

pIC50 | SMILES
> 6.00 | CNC(=O)c1cc(Oc2ccc3nc(Nc4cccc(C(C)(C)C)c4)cnc3c2)ccn1
> 6.00 | CNC(=O)c1cc(Oc2ccc3nc(Nc4cccc(C(C)(C)C)c4)ccc3c2)ccn1

Target: T2, Receptor-type tyrosine-protein kinase FLT3 (Homo sapiens, UniProt P36888)
T2 sequence (P36888 whole entry): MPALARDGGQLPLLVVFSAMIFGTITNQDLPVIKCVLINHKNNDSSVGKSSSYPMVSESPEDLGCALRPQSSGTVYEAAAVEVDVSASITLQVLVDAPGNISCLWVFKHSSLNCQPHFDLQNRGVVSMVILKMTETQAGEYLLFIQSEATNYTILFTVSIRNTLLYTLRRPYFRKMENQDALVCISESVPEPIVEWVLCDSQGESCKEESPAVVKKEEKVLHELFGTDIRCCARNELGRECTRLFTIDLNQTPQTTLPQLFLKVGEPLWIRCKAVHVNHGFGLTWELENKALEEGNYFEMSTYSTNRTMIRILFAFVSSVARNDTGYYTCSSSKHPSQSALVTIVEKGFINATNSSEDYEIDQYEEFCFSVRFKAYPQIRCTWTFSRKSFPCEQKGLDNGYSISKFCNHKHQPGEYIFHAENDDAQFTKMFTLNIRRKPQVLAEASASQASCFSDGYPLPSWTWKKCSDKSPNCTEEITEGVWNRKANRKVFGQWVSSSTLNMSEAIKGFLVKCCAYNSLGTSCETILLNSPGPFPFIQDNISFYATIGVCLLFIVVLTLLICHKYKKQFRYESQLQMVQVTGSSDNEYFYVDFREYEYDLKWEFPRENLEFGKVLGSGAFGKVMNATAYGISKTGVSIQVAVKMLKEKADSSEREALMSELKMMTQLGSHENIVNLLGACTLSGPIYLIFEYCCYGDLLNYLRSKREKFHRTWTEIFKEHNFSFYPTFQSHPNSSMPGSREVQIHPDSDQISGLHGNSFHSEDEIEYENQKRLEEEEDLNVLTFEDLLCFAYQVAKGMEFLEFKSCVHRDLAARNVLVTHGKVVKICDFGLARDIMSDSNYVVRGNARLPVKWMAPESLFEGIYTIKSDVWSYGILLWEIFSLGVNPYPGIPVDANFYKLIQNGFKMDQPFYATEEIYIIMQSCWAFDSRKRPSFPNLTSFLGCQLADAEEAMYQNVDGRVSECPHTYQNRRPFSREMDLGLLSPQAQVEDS
Experiment: Inhibition of Flt3
Settings: not given
Method in brief: as §1

pIC50 | SMILES
> 6.00 | CNC(=O)c1cc(Oc2ccc3nc(Nc4cccc(C(C)(C)C)c4)cnc3c2)ccn1
> 6.00 | CNC(=O)c1cc(Oc2ccc3nc(Nc4cccc(C(C)(C)C)c4)ccc3c2)ccn1

Test system: not listed separately
Experiment: Clearance in mouse at 20 mg/kg, po administered as single dose
Type: ADME, organism-based
Set-up: dose 20 mg/kg, route oral
Settings: in vivo

CL/F | SMILES
53.1 mL/min/kg | CNC(=O)c1cc(Oc2ccc3nc(Nc4cccc(C(C)C)c4)ncc3c2)ccn1

Test system: not listed separately
Experiment: Apparent permeability from apical to basolateral side in human Caco2 cells
Type: ADME, cell-based
Settings: Caco-2

Papp A→B | SMILES
< 1 ×10⁻⁶ cm/s | CNC(=O)c1cc(Oc2ccc3nc(Nc4ccc(F)cc4)ncc3c2)ccn1
< 1 ×10⁻⁶ cm/s | CNC(=O)c1cc(Oc2ccc3nc(Nc4ccc(OC(F)(F)F)cc4)ncc3c2)ccn1
< 1 ×10⁻⁶ cm/s | CNC(=O)c1cc(Oc2ccc3nc(Nc4cccc(C(C)(C)C)c4)cnc3c2)ccn1
< 1 ×10⁻⁶ cm/s | CNC(=O)c1cc(Oc2ccc3nc(Nc4ccc(Br)cc4)ncc3c2)ccn1
< 1 ×10⁻⁶ cm/s | O=C(NCCN1CCCCC1)c1cc(Oc2ccc3nc(Nc4ccc(Br)cc4)ncc3c2)ccn1
< 1 ×10⁻⁶ cm/s | CNC(=O)c1cc(Oc2ccc3nc(Nc4cccc(C(C)C)c4)ncc3c2)ccn1
< 1 ×10⁻⁶ cm/s | CNC(=O)c1cc(Oc2ccc3nc(Nc4ccccc4Br)ncc3c2)ccn1
< 1 ×10⁻⁶ cm/s | CNC(=O)c1cc(Oc2ccc3nc(Nc4cccc(Cl)c4)ncc3c2)ccn1
< 1 ×10⁻⁶ cm/s | CNC(=O)c1cc(Oc2ccc3nc(Nc4ccc(OC)cc4)ncc3c2)ccn1
< 1 ×10⁻⁶ cm/s | CNC(=O)c1cc(Oc2ccc3nc(Nc4ccccc4Oc4ccccc4)ncc3c2)ccn1
< 1 ×10⁻⁶ cm/s | CNC(=O)c1cc(Oc2ccc3nc(Nc4cccc(C(C)(C)C)c4)ccc3c2)ccn1

Target: Tyrosine-protein kinase ABL1 (Homo sapiens, UniProt P00519)
Experiment: Inhibition of cABL
Settings: not given
Method in brief: as §1

Chain of Tyrosine-protein kinase ABL1 (P00519 whole entry): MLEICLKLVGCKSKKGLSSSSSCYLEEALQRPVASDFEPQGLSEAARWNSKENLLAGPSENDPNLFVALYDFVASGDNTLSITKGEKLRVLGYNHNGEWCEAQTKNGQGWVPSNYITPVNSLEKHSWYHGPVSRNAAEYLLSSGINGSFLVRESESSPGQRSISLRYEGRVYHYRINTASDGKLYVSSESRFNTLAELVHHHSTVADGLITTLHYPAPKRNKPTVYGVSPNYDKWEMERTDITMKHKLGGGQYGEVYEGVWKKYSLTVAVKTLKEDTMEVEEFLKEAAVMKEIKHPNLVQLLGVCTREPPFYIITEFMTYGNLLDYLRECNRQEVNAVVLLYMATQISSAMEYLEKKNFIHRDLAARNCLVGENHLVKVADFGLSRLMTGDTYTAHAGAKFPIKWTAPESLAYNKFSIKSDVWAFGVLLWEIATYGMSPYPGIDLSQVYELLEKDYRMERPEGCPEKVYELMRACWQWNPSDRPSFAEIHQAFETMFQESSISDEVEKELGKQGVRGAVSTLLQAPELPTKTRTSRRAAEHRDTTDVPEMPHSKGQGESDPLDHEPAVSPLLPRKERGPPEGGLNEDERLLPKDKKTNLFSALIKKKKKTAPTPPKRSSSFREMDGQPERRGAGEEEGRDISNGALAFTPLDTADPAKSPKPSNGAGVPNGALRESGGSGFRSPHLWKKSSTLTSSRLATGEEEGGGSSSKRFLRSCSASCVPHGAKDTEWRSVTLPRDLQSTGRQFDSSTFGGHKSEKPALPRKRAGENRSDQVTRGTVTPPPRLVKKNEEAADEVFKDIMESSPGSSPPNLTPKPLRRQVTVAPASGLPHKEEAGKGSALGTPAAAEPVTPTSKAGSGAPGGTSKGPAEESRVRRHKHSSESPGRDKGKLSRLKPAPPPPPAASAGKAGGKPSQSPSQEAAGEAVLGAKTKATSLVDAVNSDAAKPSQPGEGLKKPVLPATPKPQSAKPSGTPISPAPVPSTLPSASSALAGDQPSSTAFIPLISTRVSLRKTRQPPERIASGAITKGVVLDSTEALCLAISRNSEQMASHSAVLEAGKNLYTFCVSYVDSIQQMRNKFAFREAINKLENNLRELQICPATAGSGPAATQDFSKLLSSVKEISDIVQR

pIC50 | SMILES
> 6.00 | CNC(=O)c1cc(Oc2ccc3nc(Nc4cccc(C(C)(C)C)c4)cnc3c2)ccn1
> 6.00 | CNC(=O)c1cc(Oc2ccc3nc(Nc4cccc(C(C)(C)C)c4)ccc3c2)ccn1

Test system: not listed separately
Experiment: Solubility of the compound at pH 7
Type: physicochemical
Settings: buffer

solubility | SMILES
< 1 µM | CNC(=O)c1cc(Oc2ccc3nc(Nc4ccc(F)cc4)ncc3c2)ccn1
< 1 µM | CNC(=O)c1cc(Oc2ccc3nc(Nc4ccc(OC(F)(F)F)cc4)ncc3c2)ccn1
< 1 µM | CNC(=O)c1cc(Oc2ccc3nc(Nc4cccc(C(C)(C)C)c4)cnc3c2)ccn1
< 1 µM | CNC(=O)c1cc(Oc2ccc3nc(Nc4ccc(Br)cc4)ncc3c2)ccn1
< 1 µM | O=C(NCCN1CCCCC1)c1cc(Oc2ccc3nc(Nc4ccc(Br)cc4)ncc3c2)ccn1
< 1 µM | CNC(=O)c1cc(Oc2ccc3nc(Nc4cccc(C(C)C)c4)ncc3c2)ccn1
< 1 µM | CNC(=O)c1cc(Oc2ccc3nc(Nc4ccccc4Br)ncc3c2)ccn1
< 1 µM | CNC(=O)c1cc(Oc2ccc3nc(Nc4cccc(Cl)c4)ncc3c2)ccn1
< 1 µM | CNC(=O)c1cc(Oc2ccc3nc(Nc4ccc(OC)cc4)ncc3c2)ccn1
< 1 µM | CNC(=O)c1cc(Oc2ccc3nc(Nc4ccccc4Oc4ccccc4)ncc3c2)ccn1
< 1 µM | CNC(=O)c1cc(Oc2ccc3nc(Nc4cccc(C(C)(C)C)c4)ccc3c2)ccn1
